NF-kB expr up: NF-kB expression increase, human neuronal cells; NF-kB reporter expression; active compounds read high; fold change at 12.5 µM; 190,000 tested, 1.6% active; AID 1239; in the data active = fold change above about 3.3
STAT1 inh: inhibitors of IFN-gamma induced STAT1 signaling; NIH 3T3 STAT1-luciferase reporter, luminescence; inhibition, % at 5.5 µM; 200,000 tested, 0.35% active; AID 920;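 active = inhibition above a set limit, the mean inhibition across all tested compounds plus 3 SD, cut at about 34% in these data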;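 also: 0% = IFN-gamma with DMSO and 100% = IFN-gamma with 300 µM nifuroxazide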
STAT3 act-1: activators of IL-6 induced STAT3 signaling; U3A cells, IL-6 STAT3-luciferase reporter, luminescence; 100% = signal with IL-6 EC80 alone; activation (% of control), % at 5.6 µM; 190,000 tested, 0.91% active; AID 871;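 active = activation above the screen-wide mean of compound activation plus 3 SD, cut at about 130% in these data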;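 also: 0% = background luminescence of wells with medium and substrate only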
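System – human U3A cells carrying STAT3-luciferase construct · Probe or stimulus – Interleukin-6, 33 ng/mL · Schedule – compound 1 h, then IL-6 6 h at 37 °C · Signal – luminescence from STAT3-driven luciferase reporter · Evaluation – percent of IL-6-only median luminescence · Benchmarks – IL-6-only high control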
APP 5'UTR act: APP 5'UTR luciferase reporter activation. SH-SY5Y APP 5'UTR luciferase reporter, luminescence; zero percent = DMSO vehicle wells. activation, % at 2 µM. 190,000 tested, 1% active. AID 1276;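 active = activation above a set limit, based on mean plus 3 SD of controls, cut at about 140% in these data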
STAT1 act-1: increases IFN-gamma driven STAT1 reporter signal | NIH 3T3 STAT1-luciferase reporter, luminescence; 100% = IFN-gamma alone, no compound | activation (% of control), % at 5.5 µM | 200,000 tested, 2.6% active | AID 932;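 active = activation above the screen-wide mean activation plus 3 SD, cut at about 130% in these data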;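 also: raw ratio to IFN-gamma control signal so 100% means no change and 0% no light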
STAT3 inh: inhibitors of IL-6 induced STAT3 signaling; inhibition, % at 5.5 µM; U3A cells, IL-6 STAT3-luciferase reporter, luminescence; host cell line lacks STAT1; 190,000 tested, 0.89% active;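 active = inhibition above the mean inhibition across all screened compounds plus 3 SD, cut at about 44% in these data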;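 also: 0% = DMSO only wells and 100% = 100 µM nifuroxazide control wells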
STAT3 act-2: confirmation of STAT3 signaling activators; AID 1267; U3A STAT3-luciferase reporter, IL-6 potentiation, luminescence; U3A cells lack STAT1; 100 means same as IL-6 alone; potentiation (% of control), % at 5.7 µM; 1,200 tested, 64% active; shares compounds with STAT3 act-1;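 active = percent activation of the STAT3 luciferase reporter above a set limit taken from the earlier primary screen, cut at about 130% in these data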;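 also: 0% = background signal of medium plus substrate and 100% = median of IL-6 with DMSO wells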
NFkB act STAT3ct: NF-kappaB activation in STAT3 activator counter-screen; activation (% of control), % at 5.7 µM; shares compounds with STAT3 act-1; human cells, NF-kappaB reporter activation; 1,200 tested, 11% active; in the data active = activation above about 120%;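 also: reporter induced by TNF-alpha stimulation; 100% = median of stimulated DMSO wells and 0% = no signal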
STAT1 act-2: STAT1 activation in STAT3 activator counter-screen. shares compounds with STAT3 act-1. NIH 3T3 STAT1-luciferase reporter, IFN-gamma, luminescence. activation (% of control), % at 5.7 µM. 1,200 tested, 13% active;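 active = activation above the solvent-only control well mean plus 3 SD, set per screening run, cut at about 120% in these data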;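 also: 100% = IFN-gamma with DMSO median signal so 100% means no change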
The depositor's hits bear a star; · = not tested or not shown. Compounds with a hit are over-represented: about 5.1% of the library has one in this group of screens.

SMILES	NF-kB expr up	STAT1 inh	STAT3 act-1	APP 5'UTR act	STAT1 act-1	STAT3 inh	STAT3 act-2	NFkB act STAT3ct	STAT1 act-2
CC1CCCN(c2ccc(C(=O)NCc3cccs3)cn2)C1 (centres undefined)	2.33	-12.9	96.3	59.6	111.9	6.4	·	·	·
O=c1[nH]c2ccccc2n2cnnc12	1.06	-2.1	103.9	2.9	101.6	-0.7	·	·	·
CC(C)CCOc1ccc(C(=O)CCNC(C)C(=O)O)cc1 (centres undefined)	1.12	-7.5	104.5	0.3	108.4	-1.0	·	·	·
N/C(=N\OC(=O)c1cc(Cl)ccc1Cl)c1cccnc1	1.98	-27.3	162.8*	7.6	125.2	-81.0	152.0*	120.9*	134.9*
CCOn1c(=O)c(-c2cc3ccccc3o2)[n+]([O-])c2ccccc21	1.48	-25.1	154.3*	16.3	123.1	-56.4	179.1*	128.2*	157.6*
CCN1CC(c2ccccc2)C(c2ccc(Cl)cc2)=N1 (centres undefined)	1.3	-1.8	109.2	-15.4	101.6	-8.2	·	·	·
CC(=O)Nc1ccc(-c2cc(-c3ccccc3)nc(-c3ccccc3)n2)cc1	1.69	8.4	103.5	-9.2	92.5	-5.3	·	·	·
COc1ccc2[nH]c3ccccc3c2c1	1.25	-7.3	87.7	19.5	106.7	18.3	·	·	·
O=C(Cc1cnc2ncnn2c1)N1CCc2c([nH]c3ccccc23)C1c1ccccc1F (centres undefined)	1.77	8.4	144.2*	31.3	90.6	-49.1	140.2*	104.0	102.0
Cc1nc2nc(-c3ccc(Cl)cc3)nn2c(C)c1Cl	1.92	9.4	167.0*	8.9	91.6	-83.8	163.6*	117.7	124.0*
N#Cc1ccc(/C=C\c2nccc3c2[nH]c2ccccc23)cc1	0.72	-23.8	157.1*	9.7	118.8	-62.5	141.2*	102.9	102.6
COc1cc(OC)cc(C(=O)Oc2ccc(/C=N/Nc3nc4ccccc4s3)cc2OC)c1	1.72	-23.4	148.5*	115.2	120.6	-51.1	151.4*	96.7	154.7*
Cc1occc1C(=O)Nc1nccs1	1	5.6	96.2	8.5	94.8	7.6	·	·	·
Cc1cc(SCC(=O)c2cc3ccccc3o2)nc2ccccc12	1.23	4.4	145.9*	11.4	96.0	-46.6	149.9*	106.7	95.2
CC1=C(C)C(=O)C(N2CCOCC2)=CC1=O	0.95	-10.5	143.0*	3.1	109.6	-58.4	138.9*	99.7	103.7
CN1C(=O)/C(=N\OC(=O)c2cccc3ccccc23)c2ccccc21	0.91	9.4	141.4*	4.4	91.5	-37.2	125.7	102.5	89.3
O=[N+]([O-])c1cc(/C=N/N2CCN(c3ccccc3)CC2)ccc1Cl	1.12	-8.4	89.7	-7.5	107.5	14.2	·	·	·
Cc1c(-c2ccc(Cl)cc2)oc(=O)c2c(N)n(-c3ccccc3)nc12	1.12	-13.7	91.2	-7.5	112.6	10.9	·	·	·
CCCC1=Nc2cc(C(=O)NCCCOCC)ccc2Sc2ccccc21	2.98	-20.6	136.6*	-96.7	118.4	-42.2	114.1	156.3*	107.0
COc1ccc(Br)cc1C(=O)Nc1ccccc1-c1ccccc1	0.85	4.5	138.4*	1.5	95.9	-47.9	134.9*	101.8	96.3
CCOC(=O)c1[nH]c(C)c(C(=O)Nc2ccc3c(c2)OCCO3)c1C	1.16	-0.9	92.5	28.2	100.8	14.0	·	·	·
COc1ccc2[nH]c(=O)c3c(c2c1)OC(C)(C)C=C3	1	4.0	136.8*	-9.7	96.3	-41.1	126.4	85.5	102.5
CCc1nnc(NS(=O)(=O)c2ccc(N/C=C(\C=O)c3nc4cc(Cl)ccc4o3)cc2)s1	1.17	-3.4	149.2*	4.2	101.8	-51.5	135.0*	102.9	99.2
O=C(CSc1nnc(CNC(=O)c2ccco2)o1)Nc1nc2ccccc2s1	1.28	-16.6	99.2	-15.4	115.2	8.4	·	·	·
Cn1c(=O)c(-c2ccccc2N)nc2ccccc21	1.12	4.9	115.7	-3.5	95.5	-11.4	·	·	·
SMILES	NF-kB expr up	STAT1 inh	STAT3 act-1	APP 5'UTR act	STAT1 act-1	STAT3 inh	STAT3 act-2	NFkB act STAT3ct	STAT1 act-2
C[C@@H](C(=O)OCn1nnc2ccccc2c1=O)N1C(=O)C2CCCCC2C1=O (some centres undefined)	1.05	6.3	105.1	-4.0	92.6	-3.7	·	·	·
CCOC(=O)c1cnc(-c2ccccc2)nc1N(C)C	1.86	-17.9	173.0*	92.2	116.5	-86.8	154.6*	116.3	136.4*
COC(=O)c1ccc(CNC(=O)COC(=O)Cc2ccsc2)cc1	1.05	-1.6	101.3	0.8	98.8	3.2	·	·	·
COc1cc(OC)cc(-c2nc3ccccc3s2)c1	2.12	-26.1	203.0*	65.3	123.5	-123.8	179.8*	127.1*	138.7*
Cc1ccc(/C=C/C(=O)c2nc3ccccc3[nH]2)cc1	1.65	-11.7	94.7	-2.2	110.5	13.8	·	·	·
Cc1nonc1CC(=O)N1CCc2c([nH]c3ccccc23)C1c1ccccc1F (centres undefined)	0.99	-11.0	149.0*	-8.2	108.6	-50.5	142.5*	104.7	93.2
N#CC1=C(Nc2ccc(Br)cc2)CCC1	1.15	8.1	93.0	10.9	92.6	13.1	·	·	·
CCCC(=O)N1CCN(c2ccc(NC(=O)c3cccs3)cc2Cl)CC1	0.75	12.1	96.8	-2.5	88.5	9.4	·	·	·
CCn1c(O)c(/C=C2\C=Nc3ccccc32)sc1=Nc1ccc(C)cc1	1.25	-7.1	101.8	16.0	106.4	2.7	·	·	·
COc1cc(C2C(C#N)=C(N)Oc3cc4c(cc32)OCO4)cc(OC)c1OC (centres undefined)	2.99	10.7	146.9*	-93.4	89.7	-45.9	118.4	162.1*	107.4
O=C(/C=C/c1ccc(F)cc1)N1CCCc2ccccc21	1.46	-6.8	90.9	23.1	105.2	12.5	·	·	·
CCCCN(CCCC)S(=O)(=O)c1ccc(NC(=O)c2cccs2)cc1	0.54	1.1	144.7*	-0.5	99.0	-58.4	93.3	94.3	94.3
CC(O)/C=C/c1ccc2ccccc2n1 (centres undefined)	2.63	-11.7	104.7	10.4	112.4	-1.3	·	·	·
O=C(C1CCCCC1)N1CCc2ccccc21	1.08	-12.6	100.4	5.0	110.6	1.1	·	·	·
